In publication PMC2857554 (Nature chemical biology, 2010):

What was measured:
[1] = test system: U2OS cells; experiment: Mitotic escape assay; assay type: cell-based
[2] = test system: U2OS H2B–GFP cells with Plk4 overexpression; experiment: Time-lapse of mitosis in cells with extra centrosomes; assay type: cell-based; details: extra centrosome containing cells
Procedure, shortened: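 U2OS H2B–GFP cells with doxycycline-inducible Plk4 were blocked in thymidine for 18 h, then released into doxycycline (2 µg·ml−1) for 10 h. A second 18 h thymidine block followed, then release into medium for 6 h. Cells were treated with 5 µM test compound and imaged by time-lapse at 37°C, 5% CO2.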

[3] = test system: MCF10A cells; experiment: PARP cleavage immunoblot; assay type: cell-based; details: 25 µM
[4] = test system: UTRM10 cells; experiment: Centriole overduplication under hydroxyurea; assay type: cell-based; details: 10 or 25 µM with hydroxyurea, 48 hours
Procedure, shortened: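 UTRM10 cells co-treated for 48 h with hydroxyurea (4 mM) plus test compound (10 or 25 µM) or DMSO vehicle. Centrioles were scored by centrin immunostaining, with about 433–485 cells counted per condition. Results are mean ± SD of three independent experiments.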

[5] = test system: Hela S3 cells expressing histone H2B-GFP; experiment: Mitotic escape, time-lapse, nocodazole arrest; assay type: cell-based; details: nocodazole-arrested cells
Procedure, shortened: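 Hela S3 cells expressing H2B-GFP were treated with nocodazole with or without test compound. They were imaged in a heated chamber (37°C, 5% CO2), with DIC and GFP frames every 5 min across 5 z-planes. Mitotic exit was scored by nuclear envelope reassembly, counting 150 cells per population.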

[6] = test system: HCT116 cells; experiment: Proliferation assay; assay type: cell-based
[7] = target: Aurora B (Homo sapiens, UniProt Q96GD4); experiment: Lanthascreen in vitro assay on Aurora B; assay type: binding; details: in vitro assays
[8] = test system: HCT116 cells; experiment: Colony outgrowth assay; assay type: cell-based; details: 5–10 µM, 10 days
[9] = test system: U2OS cells with Plk4 overexpression; experiment: Proliferation assay of PLK4-overexpressing U2OS cells; assay type: cell-based; details: 48, 72, 96 hours
[10] = test system: PtK2 cells stably expressing HsMad2-EYFP; experiment: Mad2 kinetochore establishment assay; assay type: cell-based, Potorous tridactylus; details: 10 µM, NEB to NER
[11] = test system: U2OS cells; experiment: Intracellular Aurora B kinase activity, immunoblot; assay type: cell-based; details: taxol and MG132, mitotic shake-off
[12] = test system: Hela S3 or U2OS cells; experiment: Centrosome duplication in cycling cells; assay type: cell-based; details: 10 µM, 1 or 2 cell doublings
Procedure, shortened: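 Hela S3 and U2OS cells on 12-mm coverslips were synchronized, then cycled in test compound or DMSO for one or two cell cycles. Mitotic spindles were stained for centrin, α-tubulin and DNA. The percentage of mitotic cells with fewer than 4 centrin dots was scored, counting 135–300 cells per arm. Results are mean ± SD from three independent experiments.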

[13] = test system: hTERT-RPE1 cells; experiment: PARP cleavage immunoblot; assay type: cell-based; details: 25 µM
[14] = test system: HCT116 cells; experiment: PARP cleavage immunoblot; assay type: cell-based
Procedure, shortened: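 HCT116 cells in McCoy's 5A with 10% FBS were treated with test compound at a series of concentrations. Lysates were collected at 24, 48 and 72 h and immunoblotted for PARP cleavage.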

[15] = test system: UTRM10 cells expressing LAP-Mps1 M602Q; experiment: pHistone H3 immunoblot in cells expressing inhibitor-resistant Mps1; assay type: cell-based; details: thymidine/taxol arrest; VX-680 2 µM
[16] = test system: Mps1; details: cited from earlier work
[17] = test system: mammalian cells; details: cited from earlier work

Aurora B, sequence (Q96GD4 whole entry): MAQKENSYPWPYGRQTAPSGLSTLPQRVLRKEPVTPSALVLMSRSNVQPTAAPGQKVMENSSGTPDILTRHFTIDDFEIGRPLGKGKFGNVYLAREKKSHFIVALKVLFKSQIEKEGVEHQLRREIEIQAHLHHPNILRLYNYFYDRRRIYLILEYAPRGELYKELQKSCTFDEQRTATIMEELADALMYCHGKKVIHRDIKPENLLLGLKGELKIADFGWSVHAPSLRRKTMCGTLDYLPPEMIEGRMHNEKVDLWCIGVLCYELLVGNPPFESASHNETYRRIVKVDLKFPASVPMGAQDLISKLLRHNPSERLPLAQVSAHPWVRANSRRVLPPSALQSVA

SMILES | 4c pHistone H3 negative cells, flow cytometry ([1]; nocodazole-arrested cells) | cyclin B protein levels ([1]; thymidine/nocodazole arrest, 4 hrs inhibitor, reversed by MG132) | decrease in time spent in mitosis [2] [fold] | apoptosis-associated PARP cleavage [3] | effect on centriole overduplication [4] | time within which the majority of cells escape mitosis [5] [h] | cytotoxic concentrations [6] [µM] | activity against Aurora B in vitro [7] | cell viability and clonal survival [8] | additional cytotoxicity versus parental U2OS [9] | less time spent in mitosis versus DMSO [10] | phosphorylation of Aurora B at Thr232 [11] | mitotic cells containing less than 4 centrioles, versus vehicle [12] | apoptosis-associated PARP cleavage [13] | onset of PARP cleavage (apoptosis) [14] [h] | hyperphosphorylation status of Mps1 (mobility shift) [11] | mitotic escape despite LAP-Mps1 M602Q [15] | inhibition of Mps1 kinase activity in S. cerevisiae [16] | effectiveness in mammalian cells [17]
COc1cc(N2CCC(O)CC2)ccc1Nc1cc(Nc2ccccc2S(=O)(=O)C(C)C)c2cc[nH]c2n1 [Mps1-IN-1] | dose-dependent accumulation of 4c pHistone H3 negative cells | dropped with increasing concentration | 4 | little-to-no apoptosis-associated PARP cleavage | no effect | ≤ 1 | 5 to 10 | does not exhibit activity against Aurora B | severe loss of cell viability and clonal survival | no detectable additional cytotoxicity | roughly 40% | dose-dependent reduction | no significant difference | little-to-no apoptosis-associated PARP cleavage | 48 | – | – | – | –
Cc1cc(Nc2cc(N3CCN(C)CC3)nc(Sc3ccc(NC(=O)C4CC4)cc3)n2)n[nH]1 [VX-680] | – | – | – | – | – | – | – | – | – | – | – | inhibited | – | – | – | did not adversely affect | still capable of executing an efficient mitotic escape | – | –
O=c1[nH]c2ccc(Br)cc2o1 [cincreasin] | – | – | – | – | – | – | – | – | – | – | – | – | – | – | – | – | – | effective | ineffective
